Shown are actives, neighbours in structure and some others; about 5.3% of the full set was active somewhere.
CSC inhib – blocks cancer stem cells. 300,000 tested, 1.1% active. inhibition, % at 7.5 µM. cancer stem cell-like cells viability, luminescence. AID 2717; in the data active = inhibition above about 75%; inconclusive = no clear call, values can overlap the other calls; tested in HMLE shEcad cells
T cruzi repl – T. cruzi replication inhibition; T. cruzi beta-gal in NIH3T3, luminescence, 90 h; inhibition, % (concentration not given with the values); 300,000 tested, 1.4% active;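 active = mean inhibition across valid replicates above about 55%, limit read from the data; inconclusive = mean below that limit but half or more replicates reach it; inactive = mean below it, under half of replicates reach it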;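 note: signal also drops with host cell toxicity which is not excluded here; higher percent means less beta-gal luminescence so fewer parasites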
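Read-out: Parasite load inhibition, % | Test system: Mouse NIH/3T3 fibroblasts infected with β-gal-expressing T. cruzi Tulahuen C4 | Amount: 5,000 cells/well | Medium: DMEM, 2% fetal bovine serum | Signal: GalScreen β-gal luminescence, detergent lysis, 60 min | Timing: 3 h attach, ≥90 h co-culture | Also added: Tulahuen C4 trypomastigotes, 5000/well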
NLRP3 yeast inh – inhibitors of NALP3 inflammasome in yeast; Yeast reconstituted NLRP3/ASC/caspase-1, beta-gal luminescence, 24 h; inhibition, % at 10 µM; 330,000 tested, 0.39% active; AID 2825;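 active = inhibition of 50% or more; inactive = inhibition below 50%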
Beta cell apopt – beta cell apoptosis inhibition; AID 435005; INS-1E cytokine-induced death, ATP luminescence, 48 h; percent of positive-control rescue, neutral wells zero; protection from apoptosis, % (concentration not given with the values); 300,000 tested, 0.8% active;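 active = Every replicate reaches about 75%, or at least half do and their mean reaches it too, limit read from the data; inconclusive = At least half of replicates reach the limit but their mean does not; inactive = Under half of replicates reach the limit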;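 note: higher means more ATP so stronger rescue from cytokine killing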
Mdm2 MdmX PPI – disrupts the human Mdm2-MdmX interaction; SaOS-2 split-luciferase Mdm2/MdmX complementation, luminescence; 330,000 tested, 3% active; inhibition, % at 8 µM; AID 485346; O15151+Q00987;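 active = inhibition of at least 50% at 8 µM in the primary screen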
Target sequence (O15151 whole entry, looked up): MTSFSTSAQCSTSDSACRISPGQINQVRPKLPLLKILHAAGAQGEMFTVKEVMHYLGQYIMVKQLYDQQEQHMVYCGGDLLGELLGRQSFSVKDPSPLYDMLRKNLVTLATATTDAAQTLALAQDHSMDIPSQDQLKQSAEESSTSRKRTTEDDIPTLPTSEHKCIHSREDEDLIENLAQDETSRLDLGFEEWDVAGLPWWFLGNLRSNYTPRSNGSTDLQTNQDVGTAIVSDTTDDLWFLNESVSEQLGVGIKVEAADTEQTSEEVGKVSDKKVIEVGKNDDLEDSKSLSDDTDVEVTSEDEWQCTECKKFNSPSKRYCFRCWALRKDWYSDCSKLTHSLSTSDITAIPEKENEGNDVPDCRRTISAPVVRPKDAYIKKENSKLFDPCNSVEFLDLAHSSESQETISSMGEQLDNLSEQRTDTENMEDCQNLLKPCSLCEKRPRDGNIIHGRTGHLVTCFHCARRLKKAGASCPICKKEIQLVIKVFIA
Target sequence (Q00987 whole entry, looked up): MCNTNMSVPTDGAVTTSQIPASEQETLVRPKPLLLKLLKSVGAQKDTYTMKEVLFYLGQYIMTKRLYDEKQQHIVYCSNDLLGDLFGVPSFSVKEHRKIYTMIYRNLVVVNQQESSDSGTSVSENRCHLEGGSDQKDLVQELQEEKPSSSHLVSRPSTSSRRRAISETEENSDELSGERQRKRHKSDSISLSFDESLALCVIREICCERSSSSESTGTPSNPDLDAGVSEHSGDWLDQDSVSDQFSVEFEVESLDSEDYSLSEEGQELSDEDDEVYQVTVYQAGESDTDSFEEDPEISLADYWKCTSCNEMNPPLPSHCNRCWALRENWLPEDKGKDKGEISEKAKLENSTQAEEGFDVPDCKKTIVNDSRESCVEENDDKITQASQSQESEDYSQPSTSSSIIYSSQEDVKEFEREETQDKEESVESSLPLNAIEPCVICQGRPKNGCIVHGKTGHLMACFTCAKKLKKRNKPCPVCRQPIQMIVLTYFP
Calb FLC – affects C. albicans growth with fluconazole; C. albicans CaCi-2 (fluconazole-resistant clinical isolate) + fluconazole, Alamar Blue growth, 48 h; growth inhibition, % (concentration not given with the values); 300,000 tested, 0.57% active;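 active = growth inhibition above about 58% in most replicates, limit read from the data, passing the limit was not always enough; inconclusive = exactly half the replicates above a set limit; inactive = most replicates below a set limit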;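 note: all wells also contain fluconazole at 8 µg/ml as a sub-toxic cotreatment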
Hits are given with their value; i = inactive; ? = inconclusive; nt = no result shown.

SMILES | CSC inhib | T cruzi repl | NLRP3 yeast inh | Beta cell apopt | Mdm2 MdmX PPI | Calb FLC
O=c1nc(/C=C/c2cc([N+](=O)[O-])ccc2Cl)cc(C(F)(F)F)[nH]1 | nt | i | i | i | i | 89.4
Cc1cc(C(=O)Nc2nc3c(s2)CCCC3)cs1 | 86 | i | i | i | i | i
CCn1c2ccccc2c(=O)c2ccccc21 | i | i | i | i | i | i
Cc1cc(C(C2C(=O)CC(C)(C)CC2=O)C2C(=O)CC(C)(C)CC2=O)cc(C)c1OC(F)F | i | i | i | i | i | i
COc1cccc(/C=N/NC(=O)c2cc3cc([N+](=O)[O-])ccc3s2)c1O | 106 | i | nt | 82 | nt | i
O=C(c1ccccc1)c1c[nH]c(C(=O)NNc2ccccc2)c1 | 96.7 | 57.2 | i | i | i | 99.1
CC1=CC(C)(C)N(C(=O)CN2C(=O)c3ccccc3C2=O)c2ccccc21 | i | i | i | i | i | i
Cc1cc2nc3ccc(=[N+](C)C)cc-3sc2cc1N | nt | 68.8 | nt | nt | nt | i
Cc1nn2c(C(F)(F)F)cc(-c3ccc(Cl)cc3)nc2c1C(=O)N1CCOCC1 | i | nt | i | i | i | i
Cc1ccc(/C=N/Nc2ncc(Cl)cc2Cl)s1 | i | i | i | i | i | i
COc1ccc(-n2cccc2/C=C2\C(=N)N3N=C(C(C)C)SC3=NC2=O)cc1 | i | i | i | i | i | 98
CC[N+](C)(CC)CCC(c1ccccc1)C1CCCCC1 (stereo not given) | i | i | i | 105 | i | i
COc1ccc(C(=O)Nc2ccnn2C2CCN(C3CCC3)CC2)cc1 | i | i | i | i | i | i
CCn1c(NC(=O)c2cccs2)nc2ccccc21 | i | i | i | i | i | 78
COc1ccc(/C=N/NC(N)=S)cc1 | i | i | i | i | i | i
Fc1cccc(C[n+]2csc3ccccc32)c1 | nt | 55 | i | i | i | i
Cc1ccc(CNC(=O)CCCc2nc3ccccc3s2)cc1 | i | i | i | i | i | i
COc1ccc([N+](=O)[O-])cc1C(=O)Nc1ccc(OCC(=O)N2CCOCC2)cc1 | i | i | i | i | i | i
c1ccc(CC2CCN(C3=Nc4cccc5cccc3c45)CC2)cc1 | ? | 66 | i | i | i | 86
CCOc1ccccc1OCCCC(=O)NNC(=O)c1cc(C)oc1C | nt | nt | i | nt | i | nt
Nc1ccccc1Nc1cc(-c2ccccc2)nn1-c1ccccc1 | i | 55 | i | i | i | i
O=C1CCC(C(=O)OC(C(=O)Nc2cc(Cl)cc(Cl)c2)c2ccccc2)=NN1 (stereo not given) | i | nt | i | i | i | nt
O=C(CCCCCCCCCCC(=O)NCc1cccnc1)NCc1cccnc1 | i | i | i | 112 | i | i
CC(C)N1C(=O)C(Cc2nc3ccccc3c(=O)n2-c2ccccc2)c2ccccc21 (stereo not given) | i | i | i | i | i | i
O=C(O)CCN1C(=O)c2ccc(NC(=O)c3cccs3)cc2C1=O | i | i | i | i | i | i
SMILES | CSC inhib | T cruzi repl | NLRP3 yeast inh | Beta cell apopt | Mdm2 MdmX PPI | Calb FLC
COc1ccc(COCC(O)CN2CCc3ccccc3C2)cc1OC (stereo not given) | i | i | i | i | i | i
Clc1ccc(C2=NCCN2)cc1 | i | 61.7 | i | i | i | i
OC(COc1ccc2ccccc2c1Br)Cn1cnc(-c2ccccc2)c1 (stereo not given) | 101.2 | i | i | i | i | i
Cn1cc(C(=O)N/N=C/C2=C(N3CCOCC3)C(=C/c3ccc([N+](=O)[O-])cc3)/CC2)ccc1=O | i | i | i | i | i | i
O=C(NCc1cccnc1)c1cc(-c2ccco2)on1 | i | i | i | 101 | i | i
COc1ccccc1NC(C)=[N+](C)CCNS(=O)(=O)c1ccc(Cl)cc1 | i | i | i | i | i | i
COc1cc(CNCc2ccccc2)cc(Cl)c1OC | i | i | i | i | i | i
COc1cc(C(=O)NC(c2ccccc2)c2ccccc2)cc(OC)c1OC | i | i | i | i | i | i
O=C(Nc1ccccc1)Nc1cc(OCC(F)(F)F)cc(OCC(F)(F)F)c1 | nt | 87 | nt | nt | nt | i
O=C(COc1ccc(Cl)cc1)Nc1ncc([N+](=O)[O-])s1 | nt | i | nt | nt | nt | 97.6
CCCCCCSc1nsc(NC(=O)CC(C)C)n1 | 91 | i | i | i | i | i
Cc1ccccc1CNc1ccc(C(CC(N)=O)NC(=O)c2ccc(Br)cc2)cc1[N+](=O)[O-] (stereo not given) | 111 | i | i | 91 | i | i
Cc1ccc(NC(=O)C2CCN(c3cnccn3)CC2)cc1 | i | 63 | i | i | i | i
O=C(/C=C/c1ccc(O)cc1)c1ccc(NC2=C(N3CCCCC3)C(=O)c3ccccc3C2=O)cc1 | 90 | i | i | i | i | i
CCn1c(COc2ccc(=O)n(-c3ccccc3)n2)nnc1SCc1cccc(OC)c1 | i | i | i | i | i | 85
O=C1NC2(CCC3(CC2)OCCO3)NN1c1ccccc1 | i | i | i | i | i | 120
Cc1cccc(OCCn2c(-c3ccco3)nc3ccccc32)c1 | i | i | i | i | i | i
Cc1[nH]c2ccccc2c1C(=O)CSc1nc2ccccc2c(=O)n1-c1ccccc1F | nt | i | i | i | i | i
CCNS(=O)(=O)c1cccc(C(=O)c2c(C)cc3ccccn23)c1 | nt | i | i | nt | i | i
COc1ccc(NC(=O)Nc2nc3c(s2)CCCC3)cc1 | i | i | i | i | i | 80
Cc1ccnc(NC(=O)C2COc3ccccc3O2)c1 (stereo not given) | i | i | i | i | i | i
Cc1c([N+](=O)[O-])cc(C(=O)Nc2ccc(Cc3ccncc3)cc2)cc1[N+](=O)[O-] | i | 59 | i | i | i | i
C=CCc1c(C)nc(-c2ccccc2)nc1N/N=C/c1ccccc1 | i | i | i | i | i | i
Cc1ccccc1OCC(=O)N/N=C/c1ccc([N+](=O)[O-])o1 | i | 61 | i | i | i | i
O=C(c1ccc(O)cc1)c1ccc(Cl)cc1 | i | i | i | i | i | i
SMILES | CSC inhib | T cruzi repl | NLRP3 yeast inh | Beta cell apopt | Mdm2 MdmX PPI | Calb FLC
CC(C)(Sc1ccc(CCN(CCCCC2CCCCC2)C(=O)NC2CCCCC2)cc1)C(=O)O | 99 | nt | i | i | i | nt
CC/C(C)=N/Nc1cccc([N+](=O)[O-])c1 | i | i | i | i | i | 92
Cc1cc(C)c2sc(NC(=O)C3CC3)nc2c1 | i | i | i | i | i | i
CC(=O)Nc1ccc(S(=O)(=O)NC2=C(N3CCN(C)CC3)C(=O)c3ccccc3C2=O)cc1 | i | i | i | 99 | i | nt
O=C(Nc1ccc(N2CCN(Cc3ccccc3Cl)CC2)cc1)c1cccnc1 | i | i | i | 78 | i | i
COc1cccc(CNc2nc3nc(C)c(Cl)c(=O)n3[nH]2)c1 | i | i | i | i | i | i
O=C(CSc1nc2ccccc2c(=O)n1-c1ccccc1)N1CCCc2ccccc21 | i | i | i | i | i | i

Compound activity (PubChem)
